Results as given in ChEMBL document CHEMBL1124823, “Antimitotic agents: synthesis of imidazo[4,5-c]pyridin-6-ylcarbamates and imidazo[4,5-b]pyridin-5-ylcarbamates” (J Med Chem, 1990).

Columns and labels:
L1210 [1] = assay: The compound was tested for cell growth inhibitory activity against lymphoid leukemia L1210 cell line.; type: functional, cell-based; settings: Mus musculus
In short: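 Cultured lymphoid leukemia L1210 cells were grown with agent for 48 h. The value is the micromolar concentration that inhibits proliferation to 50% of control growth.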

Mus musculus [2] = assay: Increase in life span (ILS) in mice implanted intraperitoneally with lymphocytic leukemia P388 cells at a nontoxic dose of 100 mg/kg; type: functional; settings: P388, ip, route intraperitoneal
Mus musculus [3] = assay: Increase in life span (ILS) in mice implanted intraperitoneally with lymphocytic leukemia P388 cells at a nontoxic dose of 2 mg/kg; type: functional; settings: P388, ip, route intraperitoneal
L1210 [4] = assay: Concentration that causes a mitotic index (number of cells in mitosis divided by total cells) of cultured lymphoid leukemia L1210 cells.; type: functional, Mus musculus
In short: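 Cultured lymphoid leukemia L1210 cells were exposed to agent for 12 h. Mitotic index was taken as the number of cells in mitosis divided by total cells. The value is the micromolar concentration giving a mitotic index of 0.5.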

Mus musculus [5] = assay: Increase in life span (ILS) in mice implanted intraperitoneally with lymphocytic leukemia P388 cells at a nontoxic dose of 100 mg/kg; toxic dose by weight loss when repeated; type: functional; settings: P388, ip, route intraperitoneal
Mus musculus [6] = assay: Increase in life span (ILS) in mice implanted intraperitoneally with lymphocytic leukemia P388 cells at a nontoxic dose of 200 mg/kg; toxic dose by weight loss when repeated; type: functional; settings: P388, ip, route intraperitoneal
Mus musculus [7] = assay: Increase in life span (ILS) in mice implanted intraperitoneally with lymphocytic leukemia P388 cells at a nontoxic dose of 200 mg/kg; type: functional; settings: P388, ip, route intraperitoneal
Mus musculus [8] = assay: Increase in life span (ILS) in mice implanted intraperitoneally with lymphocytic leukemia P388 cells at a nontoxic dose of 50 mg/kg; type: functional; settings: P388, ip, route intraperitoneal

| Compound | IC50 (L1210 [1]) [nM] | MI0.5 (L1210 [4]) [µM] | other results |
| --- | --- | --- | --- |
| CCOC(=O)Nc1cc2c(nc(SCc3ccccc3)n2/N=C/c2ccccc2)c(N)n1 | 50000 |  |  |
| CCOC(=O)Nc1cc2c(nc(SCc3ccc4c(c3)OCO4)n2N)c(N)n1 | 170 |  | ILS at 100 mg/kg (Mus musculus [2]): 25% |
| CCOC(=O)Nc1cc2c(nc(SCc3ccc(OC)cc3)n2N)c(N)n1 | 60 |  | ILS at 100 mg/kg (Mus musculus [2]): 24% |
| CCOC(=O)Nc1cc2c(c(N)n1)N=C(c1ccccc1)CN2 |  | 0.0028 | ILS at 2 mg/kg (Mus musculus [3]): 51% |
| CCOC(=O)Nc1cc2c(ncn2/N=C/c2ccccc2)c(N)n1 | 150 | 0.61 | ILS at 100 mg/kg (Mus musculus [5]): 39% |
| CCOC(=O)Nc1cc(N(C)/N=C/c2ccccc2)c2nc[nH]c2n1 | 3100 |  |  |
| CCOC(=O)Nc1cc2c(nc(SCc3ccccc3)n2N)c(N)n1 | 600 | 1.6 | ILS at 200 mg/kg (Mus musculus [6]): 39% |
| CCOC(=O)Nc1cc2c(nc(S)n2/N=C/c2ccccc2)c(N)n1 | 470 | 11 | ILS at 200 mg/kg (Mus musculus [7]): 6% |
| CCOC(=O)Nc1cc2[nH]c(-c3ccccc3)nc2c(N)n1 | 900 | 8 | ILS at 200 mg/kg (Mus musculus [7]): 0% |
| CCOC(=O)Nc1cc(N/N=C/c2ccccc2)c(N)c(N)n1 | 4600 | 15 | ILS at 50 mg/kg (Mus musculus [8]): 4% |
| CCOC(=O)Nc1cc(N/N=C/c2ccccc2)c2[nH]c(SCc3ccccc3)nc2n1 | 46000 |  |  |
| CCOC(=O)Nc1cc2c(nc(S)n2N)c(N)n1 | > 30000 |  |  |
| CCOC(=O)Nc1cc(N/N=C/c2ccccc2)c2[nH]c(S)nc2n1 | 1500 | 5.5 | ILS at 200 mg/kg (Mus musculus [7]): 10% |
| CCOC(=O)Nc1cc(N/N=C/c2ccccc2)c2[nH]cnc2n1 | 250 | 0.94 | ILS at 100 mg/kg (Mus musculus [5]): 46% |
